Measured values: paper PMC3306175 (Journal of Immunology (Baltimore, Md. : 1950), 2009)
Peptide text beside a SMILES is read from it.

How the values were obtained:
[1] = system: gliadin-reactive intestinal T cell lines (iTCLs) from HLA-DQ2+ celiac patients; test: IFN-γ production; type: cell-based, human; settings: for Number of patients whose iTCL recognized the peptide (positive IFN-γ response) / Percentage of patients recognizing the peptide: 14 adult HLA-DQ2+ CD patients, positive = IFN-γ at least twice medium alone; for Hierarchical clustering by intensity of IFN-γ responses (OD peptide / OD medium): 14 patients, Cluster 3.0, Pearson correlation; for IFN-γ response (in words): peptide 30 μg/ml; for Potency in eliciting T cell responses relative to 33-mer: polyclonal iTCLs or peptide-specific TCCs
Method in brief: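 iTCLs grown from collagenase-digested jejunal explants in X-Vivo15 with 5% AB serum, stimulated with irradiated PBMC, TG2-deamidated PT-gliadin (50 μg/ml) and IL-15 (10 ng/ml). T cells (3 × 10^4) were incubated with autologous EBV-B cells (6 × 10^4) and TG2-treated peptides (30 μg/ml; 37°C, 4 h, pH 6.8). IFN-γ was measured by ELISA at 48 h. Positive response: ≥2× medium. OD ratios were row/column-normalised, then clustered. Duplicates, ≥3 experiments.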

[2] = system: DQ2-α-I/III- or DQ2-α-II-specific intestinal T cells; test: Dose-response assays with peptide-pulsed irradiated APCs on iTCLs and TCCs; type: cell-based, human
Method in brief: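 Autologous B-LCL APCs, irradiated, pulsed overnight at 37°C with 10-fold increasing doses of peptide. Peptide deamidated beforehand with TG2 (1:1 enzyme/substrate, 4 h, 37°C, Tris-HCl pH 6.8 with CaCl2, NaCl, DTT). APCs washed before adding T cells (3 × 10^4 iTCL or 1 × 10^4 TCC). IFN-γ ELISA on 48 h supernatants. Mean of duplicates; three separate experiments.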

[3] = target: purified HLA-DQ2 molecules (Homo sapiens, UniProt P01909+P01920); test: HLA-DQ2 binding assay; settings: read-out: IC50 of binding to purified HLA-DQ2; TG2-deamidated peptides; inhibition of 0.1–1 nM 125I-radiolabeled probe peptide binding to purified HLA-DQ2 (5–500 nM), 48 h in PBS; three or more independent assays
[4] = system: DQ2-α-I/III-specific T cell clones from patient CD230204; test: IFN-γ and proliferative responses of 17-mer-specific intestinal T cell clones; type: cell-based, human; settings: TCCs from patient CD230204; peptide 30 μg/ml (8–19 μM)
Method in brief: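 T cell clones were derived from the patient's intestinal T cell line by limiting dilution with irradiated allogeneic PBMC, B-LCL and PHA. Peptides were deamidated with TG2 (1:1, 4 h, 37°C, Tris-HCl pH 6.8, CaCl2, NaCl, DTT). Each clone (1 × 10^4) was cultured with autologous B-LCL. IFN-γ ELISA on 48 h supernatants; proliferation by [3H]thymidine added for a further 16 h. Duplicates.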

[5] = system: iTCLs from patient CD041051; test: HLA restriction with anti-HLA-DR and anti-HLA-DQ blocking mAbs; type: cell-based, human; settings: peptide 15 μM; anti-HLA-DR and anti-HLA-DQ mAbs 10 μg/ml
Method in brief: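 Intestinal T cell lines came from collagenase-digested mucosal explants, expanded with irradiated PBMC, TG2-deamidated peptic-tryptic gliadin (50 μg/ml) and IL-15. For the assay, B-LCL APCs were preincubated 10 min with anti-HLA-DR (clone L243) or anti-HLA-DQ (clone SPV-L3) before peptide. T cells were then added. IFN-γ was measured by ELISA in 48 h supernatants. Duplicate wells, at least three independent experiments.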

purified HLA-DQ2 molecules, sequence (P01920 33-261, other chains not shown): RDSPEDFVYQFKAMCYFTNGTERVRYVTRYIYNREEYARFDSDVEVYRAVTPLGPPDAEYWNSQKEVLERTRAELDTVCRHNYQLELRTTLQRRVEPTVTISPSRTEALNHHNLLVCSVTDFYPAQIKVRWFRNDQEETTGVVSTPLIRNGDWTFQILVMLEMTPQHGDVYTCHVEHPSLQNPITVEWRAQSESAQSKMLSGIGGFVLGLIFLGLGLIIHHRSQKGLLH

| Compound | Number of patients whose iTCL recognized the peptide (positive IFN-γ response) [1] | Hierarchical clustering by intensity of IFN-γ responses (OD peptide / OD medium) [1] | IFN-γ response (in words) ([1]; iTCL of patient CD090401) | also measured |
| --- | --- | --- | --- | --- |
| CC(C)C[C@H](NC(=O)[C@H](CCC(N)=O)NC(=O)[C@@H](N)CC(C)C)C(=O)N[C@@H](CCC(N)=O)C(=O)N1CCC[C@H]1C(=O)N[C@@H](Cc1ccccc1)C(=O)N1CCC[C@H]1C(=O)N[C@@H](CCC(N)=O)C(=O)N1CCC[C@H]1C(=O)N[C@@H](CCC(=O)O)C(=O)N[C@@H](CC(C)C)C(=O)N1CCC[C@H]1C(=O)N[C@@H](Cc1ccc(O)cc1)C(=O)O [13-mer] (H-LQLQPFPQPELPY-OH) | five | strongest and more consistent responses | very high levels of IFN-γ | IFN-γ response (in words) ([1]; iTCL of patient CD041051): weak IFN-γ production; Potency in activating DQ2-α-II-specific iTCLs (dose-response) ([2]; iTCLs from CD041051, APCs pulsed overnight with 10-fold increasing doses of TG2-deamidated peptide): weak stimulatory capacity and only at very high concentration (10 μM) |
| CC(C)C[C@H](NC(=O)[C@H](CCC(=O)O)NC(=O)[C@@H]1CCCN1C(=O)[C@H](CCC(N)=O)NC(=O)[C@@H]1CCCN1C(=O)[C@H](Cc1ccc(O)cc1)NC(=O)[C@@H]1CCCN1C(=O)[C@H](CCC(N)=O)NC(=O)[C@@H]1CCCN1C(=O)[C@@H](N)CCC(N)=O)C(=O)N1CCC[C@H]1C(=O)N[C@@H](Cc1ccc(O)cc1)C(=O)N1CCC[C@H]1C(=O)N[C@@H](CCC(N)=O)C(=O)N1CCC[C@H]1C(=O)N[C@@H](CCC(N)=O)C(=O)N1CCC[C@H]1C(=O)N[C@@H](Cc1ccccc1)C(=O)O [18-mer] (H-QPQPYPQPELPYPQPQPF-OH) | – | strongest and more consistent responses | very high levels of IFN-γ | – |
| CC(C)C[C@H](NC(=O)[C@H](CCC(N)=O)NC(=O)[C@@H](N)CC(C)C)C(=O)N[C@@H](CCC(N)=O)C(=O)N1CCC[C@H]1C(=O)N[C@@H](Cc1ccccc1)C(=O)N1CCC[C@H]1C(=O)N[C@@H](CCC(N)=O)C(=O)N1CCC[C@H]1C(=O)N[C@@H](CCC(N)=O)C(=O)N[C@@H](CC(C)C)C(=O)N1CCC[C@H]1C(=O)N[C@@H](Cc1ccc(O)cc1)C(=O)N1CCC[C@H]1C(=O)N[C@@H](CCC(N)=O)C(=O)N1CCC[C@H]1C(=O)N[C@@H](CCC(N)=O)C(=O)N[C@@H](CC(C)C)C(=O)N1CCC[C@H]1C(=O)N[C@@H](Cc1ccc(O)cc1)C(=O)N1CCC[C@H]1C(=O)N[C@@H](CCC(N)=O)C(=O)N1CCC[C@H]1C(=O)N[C@@H](CCC(N)=O)C(=O)N[C@@H](CC(C)C)C(=O)N1CCC[C@H]1C(=O)N[C@@H](Cc1ccc(O)cc1)C(=O)N1CCC[C@H]1C(=O)N[C@@H](CCC(N)=O)C(=O)N1CCC[C@H]1C(=O)N[C@@H](CCC(N)=O)C(=O)N1CCC[C@H]1C(=O)N[C@@H](Cc1ccccc1)C(=O)O [33-mer] (H-LQLQPFPQPQLPYPQPQLPYPQPQLPYPQPQPF-OH; N-terminus and C-terminus assumed) | 7 patients | strongest and more consistent responses | intermediate IFN-γ levels | Percentage of patients recognizing the peptide [1]: 50%; IFN-γ response (in words) ([1]; iTCL of patient CD041051): high response; IC50 [3]: 44 nM; IFN-γ production and proliferation of 17-mer-specific T cell clones [4]: vigorously reacted |
| GQGIIQPQQPAQLIR [DQ2-γ-II] | – | low intensity of IFN-γ responses | – | IFN-γ response (in words) ([1]; iTCL of patient CD061204): recognizing |
| LQPQQPFPQQPQQPYPQQPQ [DQ2-γ-V] | – | low intensity of IFN-γ responses | – | IFN-γ response (in words) ([1]; iTCL of patient CD230204): weakly |
| PFPQQPQQPYPQQPQ [DQ2-γ-III] | – | low intensity of IFN-γ responses | recognized | IFN-γ response (in words) ([1]; iTCL of patient CD061204): recognizing |
| PFRPQQPYPQPQPQY [Glia-20] | no responses | – | – | – |
| PQLPQFLQPQPYPQPQLPYPQPQPF [25-mer] | – | strongest and more consistent responses | – | Potency in eliciting T cell responses relative to 33-mer [1]: as potent as 33-mer |
| PQPQPFLPQLPYPQPQS [AG11] | – | strongest and more consistent responses | – | – |
| PQPQPFPPQLPYPQPQS [AG12] | – | low intensity of IFN-γ responses | recognized | – |
| PQQPQQSFPQQQQPA [DQ2-γ-I] | 5 patients | low intensity of IFN-γ responses | – | IFN-γ response (in words) ([1]; iTCL of patient CD230204): weakly |
| QIPQQQQIPQQPQQF [Glu-5] | – | – | weak IFN-γ response | – |
| QLQPFPQPQLPYPQPQP [17-mer] | – | strongest and more consistent responses | very high levels of IFN-γ | Potency in eliciting T cell responses relative to 33-mer [1]: as potent as 33-mer; IFN-γ production and proliferation of 17-mer-specific T cell clones [4]: produced high levels of IFN-γ and proliferated |
| QLQPFPQPTLPYPQPQS [T65] | four | strongest and more consistent responses | recognized | – |
| QPQQPFPQPQQPFPWQP [DQ2-ω-1] | five | strongest and more consistent responses | intermediate IFN-γ levels | Percentage of patients recognizing the peptide [1]: 35%; IFN-γ response (in words) ([1]; iTCL of patient CD041051): very high; IFN-γ response (in words) ([1]; iTCL of patient CD130406): responded; HLA restriction of recognition [5]: restricted by HLA-DQ2; IFN-γ production at 10-fold increased concentrations of peptide ([2]; iTCLs from patient CD041051): retained stimulatory activity even at low concentrations; IFN-γ production and proliferation of 17-mer-specific T cell clones [4]: no cross-reactivity occurred |
| QQPPFSQQQQSPFSQ [Glt-156] | no intestinal T cell response | – | – | – |
| SHIPGLERPSQQQPLPPQQTL [Glt(19–39)] | no intestinal T cell response | – | – | – |
